Measurements reported in publication PMC10926215 (The Journal of Biological Chemistry, 2024).
Square brackets hold non-standard residues; d marks the D form. Peptide text beside a SMILES is read from it. pS = N[C@@H](COP(=O)(O)O)C(=O)O

How the values were obtained:
[1] = system: PDE8A–14-3-3ζ interaction; test: Co-immunoprecipitation of PDE8A with HA-14-3-3ζ in treated HEK293T cells; type: cell-based, human; details: for change of PDE8A–14-3-3ζ interaction, PKC activator/inhibitor: 1 μM, Fig. 3B
PDE8A = details: background statement; ref not stated; cited from earlier work
14-3-3ζ protein = target: T1, 14-3-3ζ protein (Homo sapiens, UniProt P63104); test: 31P NMR titration of KA14P with 14-3-3ζ protein; type: binding
T1 sequence (P63104 1-245): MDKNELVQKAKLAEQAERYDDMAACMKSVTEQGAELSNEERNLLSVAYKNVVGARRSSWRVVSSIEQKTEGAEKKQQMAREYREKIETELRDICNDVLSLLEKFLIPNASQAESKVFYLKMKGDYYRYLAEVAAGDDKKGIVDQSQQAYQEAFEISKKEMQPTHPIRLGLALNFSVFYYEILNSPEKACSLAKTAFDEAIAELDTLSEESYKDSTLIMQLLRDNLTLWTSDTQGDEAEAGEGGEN
Procedure, shortened: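 Human 14-3-3ζ expressed from pQE30 in E. coli M15 (0.5 mM IPTG, 3 h, 37 °C), Ni-NTA purified, and stored in 10 mM phosphate pH 6.1 with 50 mM NaCl. Peptide held at 500 μM. Spectra taken with 512 scans, 16 dummy scans and a 10 s recycle delay. A 20 Hz exponential line broadening was applied before Fourier transformation.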

[2] = target: KA14P (phosphorylated PDE8A peptide) (human); test: NMR titration
[3] = system: DN-PDE8A (D726A)–14-3-3ζ interaction; test: Co-immunoprecipitation of DN-PDE8A with HA-14-3-3ζ in treated HEK293T cells; type: cell-based, human; details: forskolin 100 μM, 15 min; Fig. 3D
[4] = system: D726A PDE8A mutant (DN-PDE8A); details: cited from earlier work
14-3-3ζ = 14-3-3ζ (UniProt P63104); test: co-IP, anti-HA IP, Myc/FLAG blot; details: reference: wild type PDE8A; sites S359

Compound: insulin: human insulin; activator of PI3K
- PDE8A–14-3-3ζ interaction, activator of PI3K ([1]; 200 μM, 30 min, Fig. 3C): remained unchanged

Compound: O=S(=O)(NCCNC/C=C/c1ccc(Br)cc1)c1cccc2cnccc12 [H89]
- association of PDE8A and 14-3-3ζ, PKA inhibitor ([1]; 100 μM, 15 min pretreatment, then forskolin 100 μM, 15 min, anti-HA IP, Fig. 3A): association decreased

Compound: CC(C)Cn1c(=O)n(C)c(=O)c2[nH]cnc21 [IBMX, 3-isobutyl-1-methylxanthine]
- sensitivity of PDE8A to inhibitor (PDE8A): insensitive

Compound: CC(C)C[C@H](NC(=O)[C@H](COP(=O)(O)O)NC(=O)CNC(=O)[C@H](CCCCN)NC(=O)[C@H](CCCNC(=N)N)NC(=O)[C@H](CCCNC(=N)N)NC(=O)[C@H](CC(=O)O)NC(=O)[C@@H](N)CCCCN)C(=O)N[C@@H](CC(=O)O)C(=O)N[C@H](C(=O)N[C@@H](CCCCN)C(=O)N[C@@H](C)C(=O)N[C@H](C(=O)N[C@@H](C)C(=O)O)C(C)C)C(C)C [KA14P] (H-KDRRKG[pS]LDVKAVA-OH)
- Kd (14-3-3ζ protein): 11.3 ± 0.18 µM

Compound: CCCCCCCCCCCCCC(=O)O[C@@H]1[C@@H](C)[C@@]2(O)[C@@H](C=C(CO)C[C@]3(O)C(=O)C(C)=C[C@@H]23)[C@@H]2C(C)(C)[C@]12OC(C)=O [PMA, phorbol 12-myristate 13-acetate]
- change of PDE8A–14-3-3ζ interaction, PKC activator/inhibitor ([1]; 15 min): no change of interaction

Compound: COc1ccc(Cl)c(Nc2nc3ccccc3nc2NS(=O)(=O)c2cccc(NC(=O)C(C)(C)N)c2)c1 [pilaralisib]
- PDE8A–14-3-3ζ interaction, inhibitor of PI3K ([1]; 100 μM, 30 min, Fig. 3C): remained unchanged

Compound: purified recombinant 14-3-3ζ (from UniProt P63104 1-245) (natural protein)
- Kd [2]: 11.3 µM

Compound: C=C[C@@]1(C)CC(=O)[C@]2(O)[C@@]3(C)[C@@H](O)CCC(C)(C)[C@@H]3[C@H](O)[C@H](OC(C)=O)[C@@]2(C)O1 [forskolin]
- association of PDE8A and 14-3-3ζ, PKA activator ([1]; 100 μM, 15 min, serum-free, anti-HA IP, at least three repeats, Fig. 3A): increased association
- interaction of DN-PDE8A with 14-3-3ζ [3]: increased further
- phosphorylation of DN-PDE8A by PKA following treatment [4]: rapidly phosphorylated

Compound: CN(C)CCCn1cc(C2=C(c3c[nH]c4ccccc34)C(=O)NC2=O)c2ccccc21 [GX109203X]
- change of PDE8A–14-3-3ζ interaction, PKC activator/inhibitor ([1]; 15 min): no change of interaction

Compound: PDE8A (phosphodiesterase 8A) (from UniProt O60658) S359A
- binding against the reference (14-3-3ζ): lost
